Source: ChEMBL document CHEMBL1121818, “Some reactions of 1,4-dihydropyridines with organic azides. Synthesis of 2,7-diazabicyclo[4.1.0]hept-3-enes with analgesic and antiprotozoal activity” (1981)

Tests used:
Format in all cases: functional
Mus musculus [1] = assay: Analgesic activity was measured on phenylquinone writhing in mice at 128 mg/kg subcutaneous dose; conditions: sc
Procedure, shortened: (§1)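 Male Swiss albino mice, 18-22 g, five per group. Compound suspended in physiological saline with Tween 80 and given sc. 30 min later, 0.03% phenyl-p-benzoquinone given ip at 0.1 mL/10 g body weight. Total writhes per animal counted against a vehicle-treated control group. % change = (writhes treated/writhes control) × 100 − 100.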

Trichomonas vaginalis = assay: Compound was measured as concentration of compound required for 90% growth inhibition of Trichomonas vaginalis
Procedure, shortened: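 Tube dilution in modified TYM basal medium, with compound added in µg/mL of medium. Inoculum 1 × 10^5/mL T. vaginalis trophozoites pre-grown 48 h in the same medium. Incubated 24 and 48 h at 35 °C. Aliquots diluted in saline with 1% formaldehyde and counted in a Speirs-Levy chamber. MIC is the lowest concentration giving 90% growth inhibition.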

Mus musculus [2] = assay: Analgesic activity was measured on phenylquinone writhing in mice at 50 mg/kg subcutaneous dose; conditions: sc; procedure, shortened: as §1
Mus musculus [3] = assay: Analgesic activity was measured of phenylquinone writhing in mice at 4 mg/kg subcutaneous dose; conditions: sc; procedure, shortened: as §1
Mus musculus [4] = assay: Analgesic activity was measured of phenylquinone writhing in mice at 32 mg/kg subcutaneous dose; conditions: sc; procedure, shortened: as §1
Mus musculus [5] = assay: Analgesic activity was measured of phenylquinone writhing in mice at 64 mg/kg subcutaneous dose; conditions: sc; procedure, shortened: as §1
Mus musculus [6] = assay: Analgesic activity was measured of phenylquinone writhing in mice at 16 mg/kg subcutaneous dose; conditions: sc; procedure, shortened: as §1
Mus musculus [7] = assay: Analgesic activity was measured of phenylquinone writhing in mice at 8 mg/kg subcutaneous dose; conditions: sc; procedure, shortened: as §1
Mus musculus [8] = assay: Analgesic activity was measured on phenylquinone writhing in mice at 56 mg/kg subcutaneous dose; conditions: sc; procedure, shortened: as §1
Mus musculus [9] = assay: Analgesic activity was measured on phenylquinone writhing in mice at 64 mg/kg subcutaneous dose; conditions: sc; procedure, shortened: as §1

SMILES	inhibition in vivo at 128 mg/kg (Mus musculus [1]) [%]	MIC (Trichomonas vaginalis) [µg/mL]	further results
O=S(=O)(c1ccccc1)N1[C@@H]2CC=CN[C@@H]21 (stereo partly drawn)	47	–	–
CN1C=CC[C@@H]2[C@H]1N2S(C)(=O)=O (stereo partly drawn)	50	< 10	–
CC(=O)Oc1ccccc1C(=O)O [ASPIRIN]	–	–	inhibition in vivo at 50 mg/kg (Mus musculus [2]): 50%
CN1C=CC[C@@H]2[C@H]1N2S(=O)(=O)c1ccc(N)cc1 (stereo partly drawn)	97	< 10	inhibition in vivo at 4 mg/kg (Mus musculus [3]): 23%; inhibition in vivo at 32 mg/kg (Mus musculus [4]): 69%; inhibition in vivo at 64 mg/kg (Mus musculus [5]): 78%; inhibition in vivo at 16 mg/kg (Mus musculus [6]): 45%; inhibition in vivo at 8 mg/kg (Mus musculus [7]): 40%
CCC(=O)O[C@](Cc1ccccc1)(c1ccccc1)[C@H](C)CN(C)C [PROPOXYPHENE]	–	–	inhibition in vivo at 56 mg/kg (Mus musculus [8]): 50%
CC(=O)Nc1ccc(S(=O)(=O)N2[C@@H]3CC=CN(C)[C@@H]32)cc1 (stereo partly drawn)	95	< 10	–
CN1C=CC[C@@H]2[C@H]1N2S(=O)(=O)c1ccccc1 (stereo partly drawn)	–	< 10	inhibition in vivo at 64 mg/kg (Mus musculus [9]): 92%
CN1C=CC[C@@H]2[C@H]1N2C#N	–	< 10	inhibition in vivo at 64 mg/kg (Mus musculus [9]): 86%
